Results reported in article PMC10712300 (Protein and peptide letters, 2021).
Ends that are not written are not given here.

How the values were obtained:
[1] = AFM / amyloid fibril formation of an IAPP peptide by itself; format: physicochemical; conditions: 37 μM hIAPP alone, 20 mM tris pH 7.40, 37°C, 40 min shaking, deposited onto mica
Summary of the method: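 HFIP stocks of peptide (0.125 mg/mL) were sonicated 10 min and held at −80°C. HFIP was removed under vacuum and peptide dissolved in 20 mM Tris pH 7.40. hIAPP was held at 37 μM, alone or with animal IAPP at 37 μM (1:1). Incubation: 37°C, 200 rpm, 40 min. Samples were spotted on fresh mica for 5 min, water-washed, dried, and imaged by AC-mode AFM without flattening.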

RIN-m cells [2] = test: LDH cytotoxicity assay; format: cell-based; conditions: 48 h at 37°C; for LDH release / plasma membrane damage, peptide alone: 12.8 μM IAPP alone; for LDH cytotoxicity of hIAPP mixed with animal IAPP: 12.8 μM hIAPP + 12.8 μM animal IAPP (1:1)
Summary of the method: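 RIN-m cells were plated overnight and refed with RPMI-1640 + 10% FBS. HFIP-dried IAPPs were resuspended in the same medium by scraping and 30 s vortexing. Each IAPP was added at 12.8 μM, or hIAPP + animal IAPP 1:1, for 48 h at 37°C, 5% CO2. Spontaneous (water) and maximum (lysis buffer) release wells ran 45 min. Supernatant reaction: 30 min RT dark, then stop. A450/A620; % cytotoxicity by kit equation.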

RIN-m cells [3] = test: Cell morphology imaging; format: cell-based; conditions: for RIN-m cell morphology, peptide alone: 12.8 μM IAPP alone (absence of hIAPP for animal variants); for RIN-m cell morphology, hIAPP mixed with animal IAPP: 12.8 μM hIAPP + animal IAPP, 1:1 ratio
[4] = patients with type 1 diabetes taking hIAPP mimetic supplements; cited from earlier work
[5] = system: hIAPP aggregation / fibril formation; conditions: cited from earlier work
[6] = cited from earlier work

Substance | fibril formation of the peptide alone (AFM) [1] | LDH release / plasma membrane damage, peptide alone (RIN-m cells [2]) | RIN-m cell morphology, peptide alone (RIN-m cells [3]) | LDH cytotoxicity of hIAPP mixed with animal IAPP (RIN-m cells [2]) | RIN-m cell morphology, hIAPP mixed with animal IAPP (RIN-m cells [3]) | average weight loss [4] | inhibition of hIAPP aggregation (literature) [5] | independent aggregation, fibril formation and toxicity to living cells [6]
Human Islet Amyloid Polypeptide (KCNTATCATQRLANFLVHSSNNFGAILSSTNVGSNTY; Islet amyloid polypeptide; UniProt P10997 34-70, looked up) [hIAPP, reference compound] | forms high-density plaques of fibrils | increased the release of LDH into the media | changes in cellular shape, formation of granular nuclear structures, and detachment of numerous cells from the plate surface | – | – | – | – | –
cat IAPP: synthetic naturally occurring cat variant of IAPP (KCNTATCATQRLANFLIRSSNNLGAILSPTNVGSNTY; ends and bridges not checked; cysteine pairing not given here; UniProt P12967 34-70, looked up) | – | some damage to the plasma membrane of the cells, but much less compared to hIAPP | some rounding of cells and detaching from the plate | decreased the toxicity of hIAPP and reduced the amount of damage to the plasma membrane | cells looking better than cells incubated with hIAPP alone | – | – | –
pramlintide | – | – | – | – | – | about 2 kg | – | –
rat IAPP: synthetic naturally occurring rat variant of IAPP, non-amyloidogenic | – | very little effect on the cellular plasma membrane | did not cause significant changes to RIN-m morphology | increased the amount of cytotoxicity in the cell | many cells with a round shape and detached from the plate | – | modest inhibitors of hIAPP aggregation | does not independently aggregate, form fibrils, or show toxicity to living cells
